# Compounds with a hit are over-represented: about 3.1% of the library has one in this group of screens.
# BB579 growth dn: chemicals that inhibit yeast BB579 growth in restrictive medium (lifespan-shortening candidates). S. cerevisiae BB579 growth, OD615, 48 h. inhibition, % at 10 µM. 0.51% of 140,000 active. AID 804;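 active = inhibition above a set limit, 3 SD over the mean compound inhibition, cut at about 44% in these data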
#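 Detection: OD615 turbidity measurement; Material: Saccharomyces cerevisiae DeaD strain BB579, replicative lifespan model yeast; Timing: 48 h exposure, 30 °C; Doses: single 10 µM dose; Medium: CSMM-D restrictive synthetic medium containing dextrose (glucose); Controls: amphotericin B at 10 µg/mL as positive control.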
# RAM network inh: inhibitors of the yeast RAM network; S. cerevisiae dse1pr::URA3 reporter, 5-FOA growth OD615, 2 d; analog-sensitive cbk1-as2 kinase mutant strain; 1.8% of 190,000 active; inhibition, % at 50 µM;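 active = inhibition above a set limit, 3 SD over mean compound inhibition, cut at about 8.4% in these data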;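 also: 0% = DMSO-only wells with no growth and 100% = 10 µM 1-NA-PP1 full growth; inhibition rescues growth on 5-FOA so higher OD means more RAM inhibition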
# INS promoter inh: TRM-6 insulin promoter activity inhibition | inhibition, % at 2 µM | TRM-6 cells, insulin promoter-eGFP reporter, imaging; reporter expression induced with tamoxifen | 0.9% of 130,000 active;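 active = inhibition above the mean plus 3 SD, with well images judged a real hit on visual review, cut at about 60% in these data, passing the limit was not always enough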
# Insulin prom up: MIN6 insulin promoter up-regulation. z-score at 5 µM. 0.3% of 190,000 active. MIN6 insulin promoter-GFP reporter, high-content imaging; stronger effect = higher value;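 active = z-score above 3 at 5 µM with at least 500 cells counted in the well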
# Yeast lifespan up: yeast lifespan extension. S. cerevisiae growth with nicotinamide, OD615; deaD strain in restrictive glucose medium. inhibition of the nicotinamide effect, % at 10 µM. 0.68% of 130,000 active;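 active = inhibition above a set limit, placed 3 SD over the median of all compounds, cut at about 26% in these data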;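 also: 0% = nicotinamide-treated wells and 100% = cells grown without nicotinamide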
#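 Buffer or medium: CSMM-D glucose medium, restrictive; test system: modified budding yeast, DeaD strain; compound: single dose 10 µM compound, 0.25% DMSO; schedule: culture preincubation 4 h, compound exposure 48 h, both 30 °C; detection: optical density (absorbance) at 615 nm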
# RAM efflux-def: restores 5-FOA growth of efflux-deficient yeast | shares compounds with RAM network inh | S. cerevisiae efflux-deficient reporter strain, 5-FOA growth OD615, 2 days | max inhibition, % | 1,200 tested, under 10 active | AID 1305; call rule not given here;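 also: plate controls were vehicle for no effect and reference inhibitor for full effect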
# Starred values were filed as active, the others as inactive; nt = no result shown.
SMILES,BB579 growth dn,RAM network inh,INS promoter inh,Insulin prom up,Yeast lifespan up,RAM efflux-def
COc1ccc(CN2CC(=O)N(c3ccc(C)c(C)c3)C2=S)cc1OC,nt,3,-92,-0.47,nt,nt
COc1ccc(NC(=O)CSc2nc3ccccc3c(=O)n2CCNC(C)=O)c(OC)c1,-46,12*,nt,0.28,15,1
COc1ccccc1OCC(=O)Nc1nonc1NC(=O)COc1ccccc1OC,-9,3,-15,-0.22,2,nt
COc1ccc(C2=NN(C(C#N)c3ccc(OC)cc3)C(c3ccccc3)C2)cc1 (configuration not stated),-18,14*,-10,-0.62,0,2
CCOc1ccc(NC(=O)CSc2nnc(-c3ccccc3Cl)n2Cc2ccco2)cc1,-48,15*,nt,-0.1,-25,2
NNc1ncnc2scc(-c3ccc(Cl)cc3)c12,-22,0,nt,-0.03,4,nt
CCC(C)(C)NC(=O)CN(CCc1cccc(C)c1)C(=O)c1csnn1,nt,0,nt,0.04,nt,nt
CCN(CC)CCC(C)OC(=O)c1ccc(O)cc1O (configuration not stated),nt,1,-20,0.04,nt,nt
CC(C)COC(=O)/C(C#N)=C/c1cn(Cc2ccccc2)c2ccccc12,-36,19*,nt,-0.06,5,11
O=C(COC(=O)CCCN1C(=O)c2cccc3cccc(c23)C1=O)Nc1cccc(C(F)(F)F)c1,-49,12*,7,0.4,3,3
CC(C)c1ccc(NC(=S)NNC(=O)c2cccs2)cc1,nt,0,-35,0.79,nt,nt
Fc1ccc(CNC(=S)Nc2ccccc2Cl)cc1,-37,4,47,-0.37,-2,nt
COc1ccc(-c2nnn(CC(=O)N(CCN3CCOCC3)C(C(=O)NC3CCCC3)c3ccco3)n2)cc1 (configuration not stated),nt,3,nt,0.39,nt,nt
Cc1ccc(CSc2nnc(-c3ccncc3)o2)c(C)c1,nt,2,-4,-0.11,nt,nt
Nc1nn(-c2ccccc2)nc1C(=O)OCc1ccccc1,nt,nt,nt,-0.13,nt,nt
CSc1nc2ccccc2cc1/C=C(\C#N)c1cccc(C)c1,-19,13*,-14,nt,-10,5
O=C(C1=C[C@H](c2csc3ccccc23)C[C@H](OCc2ccc(CO)cc2)O1)N1CCOCC1,nt,14*,nt,0.18,nt,1
CCc1ccc2[nH]c3nc(SCc4nnc(-c5ccccc5)o4)nnc3c2c1,nt,nt,nt,-0.06,nt,nt
CN(C)S(=O)(=O)c1ccc(Cl)c(NC(=O)COC(=O)c2ccc3c(c2)NC(=O)CS3)c1,nt,nt,nt,-0.09,nt,nt
O=C(c1cccs1)N1CCN=C1SCc1ccccc1F,nt,4,58,0.52,nt,nt
O=C(OCc1cncs1)c1ccccc1Cl,nt,2,nt,-0.05,nt,nt
C=C(C)C1CC=C(C)/C(=N\NC(=S)Nc2ccc(C)cc2)C1 (configuration not stated),4,17*,6,0.82,2,2
O=C(OCC(=O)N1CCCCC1)c1cc(NS(=O)(=O)c2ccc(Cl)c([N+](=O)[O-])c2)ccc1O,-28,4,-24,0.48,3,nt
Cc1cc(C)nc(N2N=C(CSc3ccc(Cl)cc3)CC2=O)n1,nt,13*,-15,-0.39,nt,1
Cc1ccccc1OCCn1nc(C(=O)O)c2ccccc2c1=O,-6,1,nt,0.11,-13,nt
Cc1ccc(NC(=O)CCSc2nnnn2-c2ccc3c(c2)OCO3)cc1C,-49,12*,-10,0.44,-8,2
O=C(CNC(=S)N(Cc1ccccc1)Cc1ccccc1F)NCCc1ccc(Cl)cc1,nt,36*,33,-1.6,nt,3
CCOc1ccc(CNC(=O)CCc2cn(Cc3ccccc3)c3ccccc23)cc1,-16,13*,-7,0.18,3,3
Oc1[nH]c2ccccc2c1C1=NCCCCC1,nt,2,nt,-0.45,nt,nt

# Compound activity as filed in PubChem.
